Data reported in ChEMBL document CHEMBL1143122, “Novel analogs of D-e-MAPP and B13. Part 1: synthesis and evaluation as potential anticancer agents” (Bioorg Med Chem, 2008).

Experiments:
[1] = system: MCF7; experiment: Antiproliferative activity against human MCF7 cells after 48 hrs; format: functional, cell-based; settings: MCF7, 48 h
[2] = system: NCI-H226; experiment: Antiproliferative activity against human NCI-H226 cells after 48 hrs; format: functional; settings: NCI-H226, 48 h
Summary of the method: (§1)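 NCI 60-cell screen. Cells were grown in RPMI 1640 with 5% FBS and 2 mM L-glutamine, then plated at 5,000–40,000 cells/well according to doubling time and preincubated for 24 h at 37 °C in 5% CO2. Compounds were dissolved in DMSO at 400× the top final concentration and tested at five 10-fold dilutions from 10−4 to 10−8 M for 48 h. Growth was read spectrophotometrically; GI50 is 50% net protein reduction.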

[3] = Antiproliferative activity against human NCI-ADR-RES cells after 48 hrs; format: functional; summary of the method: as §1
[4] = system: RPMI-8226; experiment: Antiproliferative activity against human RPMI8226 cells after 48 hrs; format: functional; settings: RPMI-8226, 48 h; summary of the method: as §1
[5] = system: OVCAR-4; experiment: Antiproliferative activity against human OVCAR4 cells after 48 hrs; format: functional; settings: OVCAR-4, 48 h; summary of the method: as §1
[6] = system: UO-31; experiment: Antiproliferative activity against human UO31 cells after 48 hrs; format: functional; settings: UO-31, 48 h
Summary of the method: (§2)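 NCI 60-cell-line screen. Lines grown in RPMI 1640 with 5% fetal bovine serum and 2 mM L-glutamine, plated at 5,000–40,000 cells/well according to doubling time, left 24 h at 37 °C in 5% CO2. Drug stocks in DMSO at 400-fold the top final concentration. Five 10-fold dilutions, 10−4 to 10−8 M, incubated 48 h. Growth read spectrophotometrically as net protein; GI50 taken as 50% reduction.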

[7] = system: UACC-257; experiment: Antiproliferative activity against human UACC257 cells after 48 hrs; format: functional; settings: UACC-257, 48 h; summary of the method: as §2
[8] = system: T47D; experiment: Antiproliferative activity against human T47D cells after 48 hrs; format: functional; summary of the method: as §2
[9] = system: SK-MEL-28; experiment: Antiproliferative activity against human SKMEL28 cells after 48 hrs; format: functional; settings: SK-MEL-28, 48 h; summary of the method: as §1
[10] = system: SF-539; experiment: Antiproliferative activity against human SF539 cells after 48 hrs; format: functional; settings: SF-539, 48 h; summary of the method: as §1
[11] = system: PC-3; experiment: Antiproliferative activity against human PC3 cells after 48 hrs; format: functional; settings: PC-3, 48 h; summary of the method: as §1
[12] = system: SF-268; experiment: Antiproliferative activity against human SF268 cells after 48 hrs; format: functional; settings: SF-268, 48 h; summary of the method: as §1
[13] = system: DU-145; experiment: Antiproliferative activity against human DU145 cells after 48 hrs; format: functional; settings: DU-145, 48 h; summary of the method: as §1
[14] = system: CAKI-1; experiment: Antiproliferative activity against human CAKI1 cells after 48 hrs; format: functional; settings: CAKI-1, 48 h; summary of the method: as §1
[15] = system: OVCAR-3; experiment: Antiproliferative activity against human OVCAR-3 cells after 48 hrs; format: functional; settings: OVCAR-3, 48 h; summary of the method: as §1
[16] = system: BT-549; experiment: Antiproliferative activity against human BT549 cells after 48 hrs; format: functional; settings: BT-549, 48 h; summary of the method: as §1
[17] = system: RXF 393; experiment: Antiproliferative activity against human RXF393 cells after 48 hrs; format: functional; settings: RXF 393, 48 h; summary of the method: as §1
[18] = system: NCI-H23; experiment: Antiproliferative activity against human NCI-H23 cells after 48 hrs; format: functional; settings: NCI-H23, 48 h; summary of the method: as §1
[19] = system: Hs-578T; experiment: Antiproliferative activity against human HS578T cells after 48 hrs; format: functional; summary of the method: as §1
[20] = system: NCI-H322M; experiment: Antiproliferative activity against human NCI-H322M cells after 48 hrs; format: functional; summary of the method: as §1
[21] = system: OVCAR-5; experiment: Antiproliferative activity against human OVCAR5 cells after 48 hrs; format: functional; settings: OVCAR-5, 48 h; summary of the method: as §1
[22] = system: SNB-19; experiment: Antiproliferative activity against human SNB19 cells after 48 hrs; format: functional; settings: SNB-19, 48 h; summary of the method: as §1
[23] = system: MDA-MB-231; experiment: Antiproliferative activity against human MDA-MB-231 cells after 48 hrs; format: functional; settings: MDA-MB-231, 48 h; summary of the method: as §1
[24] = system: HT-29; experiment: Antiproliferative activity against human HT29 cells after 48 hrs; format: functional; settings: HT-29, 48 h; summary of the method: as §1
[25] = system: HCT-15; experiment: Antiproliferative activity against human HCT15 cells after 48 hrs; format: functional; summary of the method: as §1
[26] = system: A549; experiment: Antiproliferative activity against human A549 cells after 48 hrs; format: functional; settings: A549, 48 h; summary of the method: as §1
[27] = system: MDA-MB-435; experiment: Antiproliferative activity against human MDA-MB-435 cells after 48 hrs; format: functional; settings: Homo sapiens, MDA-MB-435, 48 h; summary of the method: as §1
[28] = system: SK-OV-3; experiment: Antiproliferative activity against human SKOV3 cells after 48 hrs; format: functional; settings: SK-OV-3, 48 h; summary of the method: as §1
[29] = system: U-251; experiment: Antiproliferative activity against human U251 cells after 48 hrs; format: functional; settings: U-251, 48 h; summary of the method: as §2
[30] = system: M14; experiment: Antiproliferative activity against human M14 cells after 48 hrs; format: functional; settings: M14, 48 h; summary of the method: as §1
[31] = system: COLO 205; experiment: Antiproliferative activity against human COLO205 cells after 48 hrs; format: functional; settings: COLO 205, 48 h; summary of the method: as §1
[32] = system: MOLT-4; experiment: Antiproliferative activity against human MOLT4 cells after 48 hrs; format: functional; settings: MOLT-4, 48 h; summary of the method: as §1
[33] = read-out: Log LC50 (the source's name) (converted)

SMILES: CCCCCCCCCCCCCCN[C@@H](C)[C@H](O)c1ccccc1
- GI50 [1]: 1.82 µM
- LC50 [1]: 6.31 µM
- TGI ([1]; read-out: Log TGI (converted)): 3.39 µM
- GI50 [2]: 1.95 µM
- TGI ([2]; read-out: Log TGI (converted)): 3.8 µM
- GI50 [3]: 1.7 µM
- TGI ([3]; read-out: Log TGI (converted)): 3.39 µM
- GI50 [4]: 2 µM
- TGI ([4]; read-out: Log TGI (converted)): 4.37 µM
- GI50 [5]: 2 µM
- LC50 [5]: 3.72 µM
- TGI ([5]; read-out: Log TGI (converted)): 6.92 µM
- GI50 [6]: 1.74 µM
- LC50 [6]: 6.61 µM
- TGI ([6]; read-out: Log TGI (converted)): 3.39 µM
- GI50 [7]: 1.86 µM
- CC50 [7, 33]: 6.76 µM
- TGI ([7]; read-out: Log TGI (converted)): 3.55 µM
- GI50 [8]: 2.09 µM
- CC50 [8, 33]: 7.59 µM
- TGI ([8]; read-out: Log TGI (converted)): 3.98 µM
- GI50 [9]: 1.91 µM
- LC50 [9]: 6.31 µM
- TGI ([9]; read-out: Log TGI (converted)): 3.47 µM
- GI50 [10]: 1.78 µM
- TGI ([10]; read-out: Log TGI (converted)): 3.39 µM
- GI50 [11]: 2.04 µM
- TGI ([11]; read-out: Log TGI (converted)): 3.72 µM
- GI50 [12]: 1.78 µM
- LC50 [12]: 6.61 µM
- TGI ([12]; read-out: Log TGI (converted)): 3.39 µM
- GI50 [13]: 1.86 µM
- CC50 [13, 33]: 6.46 µM
- TGI ([13]; read-out: Log TGI (converted)): 3.47 µM
- GI50 [14]: 1.95 µM
- CC50 [14, 33]: 5.89 µM
- TGI ([14]; read-out: Log TGI (converted)): 3.39 µM
- GI50 [15]: 1.66 µM
- TGI ([15]; read-out: Log TGI (converted)): 3.16 µM
- GI50 [16]: 1.51 µM
- LC50 [16]: 5.75 µM
- TGI ([16]; read-out: Log TGI (converted)): 2.95 µM
- GI50 [17]: 1.66 µM
- CC50 [17, 33]: 6.03 µM
- TGI ([17]; read-out: Log TGI (converted)): 3.16 µM
- GI50 [18]: 1.82 µM
- CC50 [18, 33]: 6.76 µM
- TGI ([18]; read-out: Log TGI (converted)): 3.55 µM
- GI50 [19]: 2.19 µM
- LC50 [19]: > 100 µM
- TGI ([19]; read-out: Log TGI (converted)): 5.5 µM
- GI50 [20]: 2.04 µM
- CC50 [20, 33]: 6.61 µM
- TGI ([20]; read-out: Log TGI (converted)): 3.72 µM
- GI50 [21]: 1.7 µM
- CC50 [21, 33]: 5.75 µM
- TGI ([21]; read-out: Log TGI (converted)): 3.16 µM
- GI50 [22]: 1.7 µM
- CC50 [22, 33]: 5.89 µM
- TGI ([22]; read-out: Log TGI (converted)): 3.16 µM
- GI50 [23]: 1.91 µM
- LC50 (50% lethal concentration) [23]: 6.46 µM
- TGI ([23]; read-out: Log TGI (converted)): 3.55 µM
- GI50 [24]: 1.86 µM
- LC50 [24]: 6.76 µM
- TGI ([24]; read-out: Log TGI (converted)): 3.55 µM
- LC50 [25]: 6.31 µM
- GI50 ([25]; Homo sapiens, HCT-15, 48 h): 1.91 µM
- LC50 ([25]; Homo sapiens, HCT-15, 48 h): 5.89 µM
- GI50 [26]: 1.91 µM
- CC50 [26, 33]: 7.08 µM
- TGI ([26]; read-out: Log TGI (converted)): 3.63 µM
- GI50 [27]: 1.78 µM
- LC50 [27]: 5.75 µM
- TGI ([27]; read-out: Log TGI (converted)): 3.24 µM
- GI50 [28]: 2.34 µM
- CC50 [28, 33]: 9.77 µM
- TGI ([28]; read-out: Log TGI (converted)): 4.79 µM
- GI50 [29]: 1.82 µM
- CC50 [29, 33]: 5.89 µM
- TGI ([29]; read-out: Log TGI (converted)): 3.24 µM
- GI50 [30]: 1.95 µM
- LC50 [30]: 6.31 µM
- TGI ([30]; read-out: Log TGI (converted)): 3.55 µM
- GI50 [31]: 1.74 µM
- CC50 [31, 33]: 6.17 µM
- TGI ([31]; read-out: Log TGI (converted)): 3.31 µM
- GI50 [32]: 2.29 µM
- TGI ([32]; read-out: Log TGI (converted)): 4.68 µM
